14 compounds from ChEMBL document CHEMBL2203014, “Structure-Based Design of Potent and Selective CK1γ Inhibitors” (ACS Med Chem Lett, 2012) can be followed below.

Bounds are passed on as bounds.

For data set [1], the target named is Casein kinase I isoform delta (Homo sapiens, UniProt P48730).
For data set [2], the target named is Casein kinase I isoform alpha (Homo sapiens, UniProt P48729). Briefly: Inhibition of CK1-alpha using biotin[long chain]-KKRRRAL{pS}VATLPGL substrate in presence of 8 uM ATP.
Casein kinase I isoform alpha, sequence (P48729 whole entry, canonical isoform): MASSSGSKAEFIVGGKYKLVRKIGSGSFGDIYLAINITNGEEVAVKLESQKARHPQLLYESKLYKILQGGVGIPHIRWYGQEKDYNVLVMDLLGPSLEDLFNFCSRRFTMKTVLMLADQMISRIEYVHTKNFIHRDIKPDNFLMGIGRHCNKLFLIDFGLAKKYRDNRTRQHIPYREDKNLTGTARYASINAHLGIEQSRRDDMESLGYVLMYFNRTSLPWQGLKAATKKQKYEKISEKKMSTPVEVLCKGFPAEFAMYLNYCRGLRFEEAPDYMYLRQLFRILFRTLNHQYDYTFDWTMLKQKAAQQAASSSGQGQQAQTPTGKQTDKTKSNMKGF
For data set [3], the target named is Glycogen synthase kinase-3 beta (Homo sapiens, UniProt P49841).
Glycogen synthase kinase-3 beta, sequence (P49841 whole entry, canonical isoform): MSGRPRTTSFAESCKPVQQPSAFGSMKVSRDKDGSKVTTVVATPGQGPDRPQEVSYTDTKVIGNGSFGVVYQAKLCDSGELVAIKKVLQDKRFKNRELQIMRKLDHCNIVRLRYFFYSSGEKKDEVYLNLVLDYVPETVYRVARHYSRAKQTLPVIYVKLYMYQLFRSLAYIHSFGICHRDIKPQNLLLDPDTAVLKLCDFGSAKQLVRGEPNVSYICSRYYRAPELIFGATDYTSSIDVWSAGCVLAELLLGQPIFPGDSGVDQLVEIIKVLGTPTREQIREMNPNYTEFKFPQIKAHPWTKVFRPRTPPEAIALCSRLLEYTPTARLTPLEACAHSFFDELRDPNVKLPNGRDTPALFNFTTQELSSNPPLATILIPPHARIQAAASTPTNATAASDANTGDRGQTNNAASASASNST
The target of data set [4] is T1, Casein kinase I isoform gamma-2 (Homo sapiens, UniProt P78368).
T1 sequence (P78368 whole entry, canonical isoform): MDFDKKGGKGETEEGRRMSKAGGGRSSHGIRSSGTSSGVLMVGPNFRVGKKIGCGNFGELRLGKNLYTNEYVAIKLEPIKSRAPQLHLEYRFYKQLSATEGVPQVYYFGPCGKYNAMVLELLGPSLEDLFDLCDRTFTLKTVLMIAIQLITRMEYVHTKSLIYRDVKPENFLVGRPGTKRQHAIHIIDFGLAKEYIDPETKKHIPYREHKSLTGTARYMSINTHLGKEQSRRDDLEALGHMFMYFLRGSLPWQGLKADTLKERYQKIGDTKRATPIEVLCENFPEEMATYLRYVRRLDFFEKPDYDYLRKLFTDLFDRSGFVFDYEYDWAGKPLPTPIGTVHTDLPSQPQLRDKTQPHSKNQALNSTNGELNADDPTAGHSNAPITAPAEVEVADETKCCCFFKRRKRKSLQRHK
Data set [5] has as its target T1, Casein kinase I isoform gamma-2. Briefly: Inhibition of CK1-gamma2 in human RKO cell assessed as inhibition of Wnt3a-induced Wnt signaling treated 1 hr prior to Wnt3a ligand addition measured after 18 to 24 hrs by luciferase reporter gene assay. Background: In a reporter assay the amount or activity of a reporter protein is the signal.
Data set [6] is described as follows: Selectivity ratio of IC50 for CK1-alpha to IC50 for CK1-gamma2.
The nature of data set [7]: Selectivity ratio of IC50 for CK1-delta to IC50 for CK1-gamma2.
The nature of data set [8]: Intrinsic clearance in rat liver microsomes at 1 uM after 30 mins. Type of data set: ADME, Microsome. The note with it: read-out: CLH. In outline: (§1)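 Liver microsome turnover (human or rat): compound at 1 μM incubated with microsomes for 30 min. Intrinsic clearance reported in μL/(min·mg).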
A general note: Microsomes from liver hold many membrane-bound enzymes, among them those of drug oxidation.

Data set [9] concerns the target T1, Casein kinase I isoform gamma-2. Kind of data set: Inhibition of human CK1-gamma2 in HEK293 cells assessed as inhibition of doxcycline-induced LRP6 phosphorylation after 2 hrs by electrochemiluminescence analysis. The data set is classed as cell-based.
Data set [10] in a line: Half life in […] mouse at 30 mg/kg, po. The data set is classed as ADME, organism-based. The arrangement: dose 30 mg/kg, route oral. The note with it: in vivo. In outline: (§2)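 Oral PK in male CD1 mice, 3 animals per study, dosed at 30 mg/kg po. Vehicle: 10.0% Pluronic F68 / 30.0% HPBCD / 60.0% water with MSA, pH 2.5. Cmax, t1/2, Tmax and AUC were taken from plasma exposure.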

Data set [11] in a line: Intrinsic clearance in human liver microsomes at 1 uM after 30 mins. Type of data set: ADME, Microsome. The note with it: read-out: CLH. In outline:
as §1

Data set [12] can be described thus: AUC in […] mouse at 30 mg/kg, po. The data set is classed as ADME, organism-based. More on the design: dose 30 mg/kg, route oral. The note with it: plasma. Summed up:
as §2

The nature of data set [13]: Tmax in […] mouse at 30 mg/kg, po. Type of data set: ADME, organism-based. The arrangement: dose 30 mg/kg, route oral. The settings on record: in vivo. Summed up:
as §2

Data set [14] is described as follows: Plasma protein binding in mouse. Type of data set: ADME, cell-free. The note with it: read-out: PPB (converted).
Data set [15] is described as follows: Cmax in […] mouse at 30 mg/kg, po. The data set is classed as ADME, organism-based. The note with it: in vivo. The arrangement: dose 30 mg/kg, route oral. Summed up: as §2
Data set [16] in a line: Plasma protein binding in rat. The data set is classed as ADME, cell-free. The note with it: read-out: PPB (converted).
The nature of data set [17]: Plasma concentration in HEK-293 cells xenografted in nude mouse at 50 mg/kg, po after 6 hrs. The data set is classed as ADME, organism-based, HEK293. More on the design: dose 50 mg/kg, route oral. Summed up:
(§3)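 Athymic nude mice carried subcutaneous tumors of HEK293 cells constitutively expressing LRP6 with doxycycline-inducible CK1γ. Doxycycline (0.5 mg/mL) was given in drinking water for 24 h to stimulate LRP6 phosphorylation, then compound was dosed orally at 50 mg/kg. Tumor and plasma were collected 6 h post-dose. Tumor phospho-LRP6 was quantified by electrochemiluminescent assay, and plasma total and unbound exposure were determined.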

A further data set relates to Plasma. Kind of data set: Unbound concentration in HEK293 cells xenografted in nude mouse at 50 mg/kg, po after 6 hrs. The data set is classed as ADME, organism-based. More on the design: dose 50 mg/kg, route oral. The note with it: in vivo. In outline:
as §3

For another data set, the system named is Mus musculus. Briefly: Inhibition of CK1-gamma-mediated LRP6 phosphorylation in HEK293 cells xenografted in nude mouse at 50 mg/kg, po after 6 hrs by electrochemiluminescent assay. The data set is classed as functional. The settings on record: HEK293, 6 h. In outline: as §3

Casein kinase I isoform delta, sequence (P48730 whole entry, canonical isoform): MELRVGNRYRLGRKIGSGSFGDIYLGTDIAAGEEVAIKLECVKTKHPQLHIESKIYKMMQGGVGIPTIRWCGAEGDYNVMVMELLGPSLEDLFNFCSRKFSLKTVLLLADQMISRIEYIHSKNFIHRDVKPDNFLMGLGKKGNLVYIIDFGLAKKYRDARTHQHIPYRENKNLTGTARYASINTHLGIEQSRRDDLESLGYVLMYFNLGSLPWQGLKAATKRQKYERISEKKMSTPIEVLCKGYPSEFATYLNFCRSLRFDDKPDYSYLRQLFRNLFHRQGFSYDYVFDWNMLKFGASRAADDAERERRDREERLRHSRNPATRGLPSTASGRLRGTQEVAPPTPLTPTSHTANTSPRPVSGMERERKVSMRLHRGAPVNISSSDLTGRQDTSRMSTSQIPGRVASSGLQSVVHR

A word on the IC50: it is the midpoint of a concentration-inhibition curve. In the case of `COc1cnc(Oc2ccccc2)nc1-c1cc2c([nH]1)CCNC2=O`, the 50% inhibitory concentration (IC50) in data set [1] was 4860 nM; in data set [2], 18500 nM; in data set [3], above 62500 nM; in data set [4], 853 nM.

`COc1cnc(/C=C/c2ccc(F)cc2)nc1-c1cc2c([nH]1)CCNC2=O`: the half-maximal inhibitory concentration (IC50) in [3] is 1220 nM; in data set [4] it was 50 nM.

For the compound `COc1cnc(COc2ccc(F)cc2)cc1-c1cc2c([nH]1)CCNC2=O`, the IC50 is 7830 nM in [3], 5 nM in data set [4] and 584 nM in [5].

Consider `COc1cnc(COc2ccc(F)cc2)nc1-c1cc2c([nH]1)CCNC2=O`, for which the IC50 in [1] came to 58 nM; in data set [2] it was 146 nM; in data set [3], 1120 nM; in data set [4] it was 24 nM. For the same compound, in data set [6], the Ratio IC50 worked out at 6.

In the case of `COc1cnc(COc2ccc(F)cc2F)cc1-c1cc2c([nH]1)CCNC2=O`, the Ratio IC50 came to 12 in data set [7] and 75 in [6]. The half-inhibitory concentration (IC50) amounted to 36 nM in [1]; 225 nM in data set [2]; 4000 nM in data set [3]; 3 nM in data set [4]; 394 nM in [5].

Usually half-life stands for the time in which the quantity being followed falls by half. A lower half-life goes with fast loss. The AUC is concentration integrated over time. Low readings indicate low exposure, high ones high exposure. In general, Tmax refers to the time at which the peak concentration occurs. In general, Cmax refers to the peak of the concentration-time curve. Turning to `COc1cnc(COc2cc(F)c(F)cc2C)cc1-c1cc2c([nH]1)CCNC2=O`, the microsomal CLint at 1 µM was 106 µL/min/mg in data set [8] and 177 µL/min/mg in [11]. For the same compound, the IC50 is 87 nM in data set [9], 38100 nM in data set [3], 4 nM in data set [4] and 44 nM in data set [5]. The compound also showed a half-life in data set [10] of 1.4 h. Further, the AUC in data set [12] was 2.1 µM·h. The time to peak (Tmax) in [13] was determined as 1.17 h. In addition, the fraction unbound in data set [14] is 0.008. Moreover, in data set [15], the highest concentration (Cmax) was 560 nM.

As to `COc1cnc(CCc2ccc(F)cc2)cc1-c1cc2c([nH]1)CCNC2=O`, the concentration for half-maximal inhibition (IC50) in [3] is above 62500 nM.

For orientation: inhibition in vivo means how much of the control response was suppressed. On to `COc1cnc(COc2ccc(F)c(F)c2)cc1-c1cc2c([nH]1)CCNC2=O`, for which the microsomal CLint at 1 µM in [8] was determined as 46 µL/min/mg; in data set [11] it was 59 µL/min/mg. Besides, the fraction unbound in data set [16] was 0.031; in [14], 0.049. Also, the IC50 in data set [9] came to 200 nM; in data set [1], 40 nM; in data set [2], 251 nM; in data set [3] it was 10800 nM; in data set [4], 5 nM; in data set [5], 254 nM. Moreover, the figures for the Ratio IC50 in data set [7] and in data set [6] were 8 and 50, respectively. For the same compound, the concentration at 6 h in data set [17] amounted to 2700 nM. Moreover, in data set [10], the half-life is 2.7 h. Besides, in data set [12], the AUC came to 15.4 µM·h. The Tmax in data set [13] came out at 0.33 h. In the data set on Plasma, this compound displayed a Concentration of 130 nM. The compound also registered a Cmax in data set [15] of 9720 nM. In addition, testing at 50 mg/kg with Mus musculus gave an inhibition in vivo of 42%.

Regarding `COc1cnc(COc2ccc(F)cc2C)cc1-c1cc2c([nH]1)CCNC2=O`, the Ratio IC50 in [7] came out at 20; in [6] it was 147. Besides, the concentration for half-maximal inhibition (IC50) in data set [1] came to 59 nM; in data set [2], 442 nM; in data set [3], 53300 nM; in data set [4] it was 3 nM; in data set [5], 537 nM.

In the case of `COc1cnc(CCc2ccc(F)cc2)nc1-c1cc2c([nH]1)CCNC2=O`, the concentration for half-maximal inhibition (IC50) amounted to 25600 nM in data set [3] and 17 nM in [4].

`COc1cnc(Nc2ccccc2)nc1-c1cc2c([nH]1)CCNC2=O`: the values for the IC50 in [3] and in [4] were 16 nM and 8 nM, respectively.

With `COc1cnc(NCc2ccccc2)nc1-c1cc2c([nH]1)CCNC2=O`, the IC50 is 22 nM in data set [1], 19 nM in [2], 98 nM in data set [3] and 33 nM in data set [4].

With `COc1cnc(OCc2ccc(F)cc2)nc1-c1cc2c([nH]1)CCNC2=O`, the half-inhibitory concentration (IC50) in data set [1] was 168 nM; in data set [2] it was 95 nM; in [3], above 30000 nM; in [4], 80 nM.

For `COc1cnc(-c2cnc3ccccc3c2)nc1-c1cc2c([nH]1)CCNC2=O`, the half-maximal inhibitory concentration (IC50) in [9] is 348 nM; in data set [1] it was 68 nM; in [2] it was 9 nM; in data set [3] it was 1.49 nM; in [4], 8 nM; in data set [5], above 3330 nM. In addition, the Ratio IC50 in data set [7] was 8; in [6], 1.
